Reference: ChEMBL document CHEMBL5136979, “An Open Drug Discovery Competition: Experimental Validation of Predictive Models in a Series of Novel Antimalarials” (J Med Chem, 2021)
The source made the active and inactive calls.

System: Plasmodium falciparum
Test: Antimalarial activity against chloroquine-sensitive Plasmodium falciparum 3D7 assessed as parasite growth inhibition
Type: functional, organism-based
Summary of the method: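 P. falciparum 3D7 asexual blood stages grown in 5% human RBC suspension in RPMI 1640 with 0.5% Albumax II, 12 mM bicarbonate, 0.2 mM hypoxanthine (pH 7.3), gentamicin, 37 °C, 1% O2/3% CO2/N2. 10-point, 1-in-3 dilution series from 10 or 25 μM top. SYBR Green I DNA fluorescence (ex 485/em 528 nm). IC50 from ≥3 independent experiments.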

| SMILES | IC50 |
| --- | --- |
| FC(F)Oc1ccc(-c2nnc3cncc(OCC(F)(F)F)n23)cc1 | > 10000 nM |
| O=C(Nc1ccc(F)c(Cl)c1)c1cncc2nnc(-c3ccc(OC(F)F)cc3)n12 | 191 nM |
| Cc1ccc(COc2cncc3nnc(-c4ccc(C(C)C)cc4)n23)cn1 | > 25000 nM |
| Fc1ccc(CCNc2cn3c(-c4ccc(OC(F)F)cc4)nnc3cn2)cc1 | > 10000 nM |
| CC(O)COc1cncc2nnc(-c3ccc(OC(F)F)cc3)n12 (stereo not drawn) | > 25000 nM |
| FC(F)Oc1ccc(-c2nnc3cncc(OCCc4ccccc4)n23)cc1 | 370 nM |
| Nc1cccc(CCOc2cncc3nnc(-c4ccc(Cl)cc4)n23)c1 | 2420 nM |
| FC(F)Oc1ccc(-c2nnc3cncc(OCCc4ccco4)n23)cc1 | 1240 nM |
| O=C(NCc1cccc(C(F)(F)F)c1Cl)c1cncc2nnc(-c3ccc(OC(F)F)cc3)n12 | 309 nM |
| O=C(Nc1ccnc(C(F)(F)F)c1)c1cncc2nnc(-c3ccc(OC(F)F)cc3)n12 | 140 nM |
| CC(C)(C)Oc1ccc(-c2nnc3cncc(OCC(O)c4ccc(F)c(F)c4)n23)cc1 (stereo not drawn) | 460 nM |
| O=C(Cc1cccc(Cl)c1)Nc1cn2c(-c3ccc(OC(F)F)cc3)nnc2cn1 | > 10000 nM |
| NCc1cccc(CCOc2cncc3nnc(-c4ccc(Cl)cc4)n23)c1 | 10000 nM |
| O=C(Nc1ccc(Cl)cc1)c1cncc2nnc(-c3ccc(OC(F)F)cc3)n12 | 5000 nM |

System: Plasmodium falciparum
Test: Inhibition of Plasmodium falciparum Dd2 ATP4 assessed as increase in cytosolic [Na+] at 1 uM by fluorescence spectrometry
Summary of the method: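 Dd2 trophozoites freed from erythrocytes with saponin (0.05% w/v final), loaded with Na+-sensitive dye SBFI. Fluorescence measured and calibrated at 37 °C in plate reader or 1 mL cuvette suspensions. Compound tested at 1 μM. Scored as active if it raised cytosolic [Na+] like 50 nM cipargamin.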

| SMILES | inhibition |
| --- | --- |
| O=C(Nc1ccc(F)c(Cl)c1)c1cncc2nnc(-c3ccc(OC(F)F)cc3)n12 | Active |
| FC(F)Oc1ccc(-c2nnc3cncc(OCCc4ccccc4)n23)cc1 | Active |
| Nc1cccc(CCOc2cncc3nnc(-c4ccc(Cl)cc4)n23)c1 | Active |
| O=C(NCc1cccc(C(F)(F)F)c1Cl)c1cncc2nnc(-c3ccc(OC(F)F)cc3)n12 | Active |
| O=C(Nc1ccnc(C(F)(F)F)c1)c1cncc2nnc(-c3ccc(OC(F)F)cc3)n12 | Active |
| CC(C)(C)Oc1ccc(-c2nnc3cncc(OCC(O)c4ccc(F)c(F)c4)n23)cc1 (stereo not drawn) | Active |
| O=C(Nc1ccc(Cl)cc1)c1cncc2nnc(-c3ccc(OC(F)F)cc3)n12 | Active |

System: Plasmodium falciparum
Test: Inhibition of Plasmodium falciparum Dd2 ATP4 assessed as increase in cytosolic pH at 5 uM by fluorescence spectrometry
Summary of the method: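 Saponin-isolated (0.05% w/v final) Dd2 trophozoites loaded with pH-sensitive dye BCECF. Fluorescence read and calibrated at 37 °C in plate reader or 1 mL suspensions. Compound at 5 μM. Scored as active if it caused cytosolic alkalinization like 50 nM cipargamin.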

| SMILES | inhibition |
| --- | --- |
| O=C(Nc1ccc(F)c(Cl)c1)c1cncc2nnc(-c3ccc(OC(F)F)cc3)n12 | Active |
| FC(F)Oc1ccc(-c2nnc3cncc(OCCc4ccccc4)n23)cc1 | Active |
| Nc1cccc(CCOc2cncc3nnc(-c4ccc(Cl)cc4)n23)c1 | Active |
| O=C(NCc1cccc(C(F)(F)F)c1Cl)c1cncc2nnc(-c3ccc(OC(F)F)cc3)n12 | Active |
| O=C(Nc1ccnc(C(F)(F)F)c1)c1cncc2nnc(-c3ccc(OC(F)F)cc3)n12 | Active |
| CC(C)(C)Oc1ccc(-c2nnc3cncc(OCC(O)c4ccc(F)c(F)c4)n23)cc1 (stereo not drawn) | Active |
| O=C(Nc1ccc(Cl)cc1)c1cncc2nnc(-c3ccc(OC(F)F)cc3)n12 | Active |
